Marks after values point to notes of the source that are not given here. One block for each compound: values may come before it.
Columns and labels:
lipase = conditions: cited from earlier work
pancreatic lipase [1] = target: T1, pancreatic lipase (Sus scrofa, UniProt P00591); experiment: Enzymatic assay of lipase activity; type: biochemical; conditions: for inhibition type: Lineweaver–Burk plots, 310 K, 405 nm, pNPC 2.0–3.6 × 10^−3 M
T1 sequence (P00591 1-450): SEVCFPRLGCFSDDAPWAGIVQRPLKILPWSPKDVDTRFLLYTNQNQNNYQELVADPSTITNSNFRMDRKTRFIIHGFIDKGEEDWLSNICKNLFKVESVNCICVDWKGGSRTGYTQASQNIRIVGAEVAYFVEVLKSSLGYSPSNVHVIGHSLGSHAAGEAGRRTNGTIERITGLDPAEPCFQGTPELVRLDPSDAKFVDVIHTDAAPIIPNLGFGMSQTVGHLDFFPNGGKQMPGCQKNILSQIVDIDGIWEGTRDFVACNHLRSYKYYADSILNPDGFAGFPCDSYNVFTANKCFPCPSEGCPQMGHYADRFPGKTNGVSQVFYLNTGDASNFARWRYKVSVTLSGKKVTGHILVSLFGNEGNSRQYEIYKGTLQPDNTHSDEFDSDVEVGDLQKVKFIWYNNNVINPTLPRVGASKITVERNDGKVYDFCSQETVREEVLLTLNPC

pancreatic lipase [2] = target: T1, pancreatic lipase; conditions: cited from earlier work
pancreatic lipase [3] = target: T1, pancreatic lipase; experiment: Fluorescence titration; type: binding; conditions: for ΔG: from fluorescence data; for Kd: K a (binding constant)
Method in brief: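 Lipase held at 6.0×10^-6 M final with 0 to 4.2×10^-5 M final test compound, in 5.0×10^-2 M Tris–HCl pH 7.4. Spectra recorded at 277, 298 and 310 K: excitation 280 nm, emission 300–500 nm, slits 5 nm. Intensities corrected for inner-filter effect.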

pancreatic lipase [4] = target: T1, pancreatic lipase; experiment: ITC analysis of HYP titrated into lipase; type: binding
Method in brief: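 Calorimetric titration: 1.0×10^-4 M lipase in the cell, containing 1% ethanol, titrated with 1.0×10^-3 M test compound. Injections at 180 s intervals, stirring at 250 rpm; other solutions degassed. First injection discarded. Integrated heats corrected for dilution and fitted against molar ratio. ΔG from −RT lnKa; ΔS from ΔG = ΔH − TΔS.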

pancreatic lipase [5] = target: T1, pancreatic lipase; experiment: Synchronous fluorescence spectroscopy; type: binding; conditions: HYP 4.2 × 10^−5 M, 298 K
pancreatic lipase [6] = target: T1, pancreatic lipase; experiment: Time-resolved fluorescence measurements; type: binding; conditions: fluorescence titration and time-resolved fluorescence
Method in brief: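 Fluorescence lifetimes of free lipase and of the lipase–test compound complex at 298 K. Excitation 280 nm, emission 345 nm. Decays analysed by tail fitting, with fits judged by χ². Average lifetime calculated as Σαiτi.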

pancreatic lipase [7] = target: T1, pancreatic lipase; experiment: Fourier-transform infrared spectroscopy of lipase secondary structure; conditions: ratio of lipase to HYP increased from 1 : 0 to 1 : 4, FT-IR, 298 K
Method in brief: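 FT-IR at 298 K: 128 scans at 4 cm⁻¹ resolution. Lipase at 2.0×10^-4 M, alone or with test compound at different ratios. Background, protein and compound spectra subtracted; samples scanned over 1700–1500 cm⁻¹. Amide bands analysed by peak fitting.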

[8] = from fluorescence data at 277, 298, 310 K

SMILES: C[C@@H]1O[C@@H](Oc2c(-c3ccc(O)c(O)c3)oc3cc(O)cc(O)c3c2=O)[C@H](O)[C@H](O)[C@H]1O [quercetin 3-rhamnoside]
- lipase inhibition (lipase): effective in lipase inhibition

- inhibition type (pancreatic lipase [1]): competitive inhibition
SMILES: CCCCCCCCCCC[C@@H](C[C@@H]1OC(=O)[C@H]1CCCCCC)OC(=O)[C@H](CC(C)C)NC=O [orlistat, reference compound]
- reversibility of inhibition (pancreatic lipase [2]): irreversible inhibition

- K SV (Stern–Volmer quenching constant) (pancreatic lipase [3]; 277 K): 7.113 ± 0.029^a × 10^4 M^−1
- KSV (pancreatic lipase [3]; 277 K): 7.113 ± 0.029 × 10^4 M^−1
- n (Hill coefficient) (pancreatic lipase [3]; 277 K): 1.379
- ΔG (pancreatic lipase [3]; 277 K): -8.32 kcal/mol
- K SV (Stern–Volmer quenching constant) (pancreatic lipase [3]; 298 K): 6.826 ± 0.010^b × 10^4 M^−1
- n (Hill coefficient) (pancreatic lipase [3]; 298 K): 1.337
- ΔG (pancreatic lipase [3]; 298 K): -8.489 kcal/mol
- K SV (Stern–Volmer quenching constant) (pancreatic lipase [3]; 310 K): 6.247 ± 0.060^b × 10^4 M^−1
- KSV (pancreatic lipase [3]; 310 K): 6.247 ± 0.060 × 10^4 M^−1
- binding constant (pancreatic lipase [3]; 310 K): 1.048e+06 M⁻¹
- n (Hill coefficient) (pancreatic lipase [3]; 310 K): 1.286
- ΔG (pancreatic lipase [3]; 310 K): -8.587 kcal/mol
- Kd (pancreatic lipase [3]; 277 K): 0.283 µM
- Kd (pancreatic lipase [3]; 298 K): 0.526 µM
- Kd (pancreatic lipase [3]; 310 K): 0.954 µM
- n values (pancreatic lipase [3]; at different temperatures (277, 298, 310 K)): greater than 1
- ΔH (pancreatic lipase [3]; [8]): -6.085 kcal/mol
- ΔS (pancreatic lipase [3]; [8]): 33.77 J mol^−1 K^−1
- Kd (pancreatic lipase [4]): 6.35 µM
- ΔG (pancreatic lipase [4]; ITC): -7.091 kcal/mol
- ΔH (pancreatic lipase [4]; ITC): -5.569 kcal/mol
- ΔS (pancreatic lipase [4]; ITC): 21.36 J mol^−1 K^−1
- IC50 (pancreatic lipase [1]): 1920 µM
- inhibition type (pancreatic lipase [1]): non-competitive inhibitor
- decrease of Tyr residue fluorescence intensity (pancreatic lipase [5]; Δλ = 15 nm): 65.86%
- decrease of Trp residue's fluorescence intensity (pancreatic lipase [5]; Δλ = 60 nm): 73.65%
- quenching mechanism (pancreatic lipase [6]): static quenching
- decrease of α-helix in lipase (pancreatic lipase [7]): 1.6%
SMILES: O=c1c(O[C@@H]2O[C@H](CO)[C@H](O)[C@H](O)[C@H]2O)c(-c2ccc(O)c(O)c2)oc2cc(O)cc(O)c12 [HYP, quercetin-3-O-β-D-galactoside]

From article PMC9950857 (RSC Advances, 2023)
